ChEMBL document CHEMBL4257503, “N-Acetyl-3-aminopyrazoles block the non-canonical NF-kB cascade by selectively inhibiting NIK” (Medchemcomm, 2018)
Calls of active or inactive are those of the source.

Assays:
[1] = biological target: T1, Inhibitor of nuclear factor kappa-B kinase subunit beta (Homo sapiens, UniProt O14920); assay: Inhibition of recombinant human full-length N-terminal GST-fused/His6-tagged IKKbeta (M1 to S756 residues) expressed in Sf9 insect cells using ERLLDDRHDSGLDSMKDEE peptide as substrate measured after 60 mins by ADP-Glo kinase assay
T1 sequence (O14920 whole entry): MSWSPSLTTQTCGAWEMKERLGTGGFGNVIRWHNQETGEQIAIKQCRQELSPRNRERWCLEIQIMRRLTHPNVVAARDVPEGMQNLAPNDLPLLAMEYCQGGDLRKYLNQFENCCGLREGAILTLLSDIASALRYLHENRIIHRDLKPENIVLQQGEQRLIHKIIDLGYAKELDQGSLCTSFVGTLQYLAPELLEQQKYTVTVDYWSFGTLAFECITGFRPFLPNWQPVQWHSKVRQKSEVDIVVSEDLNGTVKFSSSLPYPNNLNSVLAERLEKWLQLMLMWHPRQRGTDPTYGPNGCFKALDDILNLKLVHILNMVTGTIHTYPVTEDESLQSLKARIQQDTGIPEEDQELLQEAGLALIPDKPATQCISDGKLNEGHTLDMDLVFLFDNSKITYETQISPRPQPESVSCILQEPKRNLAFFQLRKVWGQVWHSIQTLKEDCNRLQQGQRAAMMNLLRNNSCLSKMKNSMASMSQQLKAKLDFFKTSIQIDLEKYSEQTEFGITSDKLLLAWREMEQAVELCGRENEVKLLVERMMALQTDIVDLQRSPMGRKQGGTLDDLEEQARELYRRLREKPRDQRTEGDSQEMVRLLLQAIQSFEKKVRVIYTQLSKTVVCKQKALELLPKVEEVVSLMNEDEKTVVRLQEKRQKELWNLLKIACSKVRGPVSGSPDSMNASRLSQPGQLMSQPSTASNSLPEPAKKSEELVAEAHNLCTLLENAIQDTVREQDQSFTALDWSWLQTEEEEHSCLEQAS

[2] = biological target: T2, Mitogen-activated protein kinase kinase kinase 14 (Homo sapiens, UniProt Q99558); assay: Inhibition of recombinant human full-length N-terminal GST-fused/His6-tagged NIK (M1 to P947 residues) expressed in Sf9 insect cells using AKDVDQGSLCTSFVGTLQY peptide as substrate measured after 60 mins by ADP-Glo kinase assay
[3] = biological target: T2, Mitogen-activated protein kinase kinase kinase 14; assay: Inhibition of NIK-induced NFkappaB activation in human EJM cells at 25 uM after 6 hrs by dual luciferase reporter gene assay relative to control; format: cell-based
Outline: (§1)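 Cells were nucleofected with the pGL4.32 NF-κB-RE firefly luciferase and pGL4.74 TK-Renilla plasmids (3 µg, 10:1 ratio) and cultured for 24 h at 37 °C. Compound (10, 25, 50 or 100 µM) was then added for 6 h. Firefly luminescence was normalised to Renilla from the same sample and expressed as % of vehicle control. Means ± SD of three independent experiments.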

MDA-MB-231 = assay: Inhibition of NFkappaB activation in human MDA-MB-231 cells at 100 uM after 6 hrs by dual luciferase reporter gene assay relative to control; format: cell-based; outline: as §1
Mus musculus = species: Mus musculus; assay: Inhibition of mouse NIK kinase domain V480L mutant
[4] = biological target: 5'-AMP-activated protein kinase catalytic subunit alpha-1 (Homo sapiens, UniProt Q13131); assay: Inhibition of AMPK alpha1 (unknown origin) (1 to 550 residues)
Sequence of 5'-AMP-activated protein kinase catalytic subunit alpha-1 (Q13131 whole entry, the tested form may be a part): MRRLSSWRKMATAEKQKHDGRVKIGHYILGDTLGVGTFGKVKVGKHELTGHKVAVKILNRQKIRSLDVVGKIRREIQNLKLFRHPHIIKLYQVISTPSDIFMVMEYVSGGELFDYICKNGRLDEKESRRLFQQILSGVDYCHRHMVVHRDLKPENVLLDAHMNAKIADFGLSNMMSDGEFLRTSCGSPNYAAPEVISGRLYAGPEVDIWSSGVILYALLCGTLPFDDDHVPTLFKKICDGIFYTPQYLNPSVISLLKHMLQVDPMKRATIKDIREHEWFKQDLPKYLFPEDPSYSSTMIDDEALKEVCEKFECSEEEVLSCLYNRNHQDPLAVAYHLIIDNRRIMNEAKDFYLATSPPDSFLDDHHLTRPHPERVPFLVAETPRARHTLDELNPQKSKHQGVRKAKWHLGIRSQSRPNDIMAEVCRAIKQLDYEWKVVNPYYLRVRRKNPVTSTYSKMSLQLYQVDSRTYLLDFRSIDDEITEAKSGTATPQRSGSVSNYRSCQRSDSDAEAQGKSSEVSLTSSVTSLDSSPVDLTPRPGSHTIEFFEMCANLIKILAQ

[5] = biological target: Tyrosine-protein kinase receptor UFO (Homo sapiens, UniProt P30530); assay: Inhibition of AXL (unknown origin)
Sequence of Tyrosine-protein kinase receptor UFO (P30530 whole entry): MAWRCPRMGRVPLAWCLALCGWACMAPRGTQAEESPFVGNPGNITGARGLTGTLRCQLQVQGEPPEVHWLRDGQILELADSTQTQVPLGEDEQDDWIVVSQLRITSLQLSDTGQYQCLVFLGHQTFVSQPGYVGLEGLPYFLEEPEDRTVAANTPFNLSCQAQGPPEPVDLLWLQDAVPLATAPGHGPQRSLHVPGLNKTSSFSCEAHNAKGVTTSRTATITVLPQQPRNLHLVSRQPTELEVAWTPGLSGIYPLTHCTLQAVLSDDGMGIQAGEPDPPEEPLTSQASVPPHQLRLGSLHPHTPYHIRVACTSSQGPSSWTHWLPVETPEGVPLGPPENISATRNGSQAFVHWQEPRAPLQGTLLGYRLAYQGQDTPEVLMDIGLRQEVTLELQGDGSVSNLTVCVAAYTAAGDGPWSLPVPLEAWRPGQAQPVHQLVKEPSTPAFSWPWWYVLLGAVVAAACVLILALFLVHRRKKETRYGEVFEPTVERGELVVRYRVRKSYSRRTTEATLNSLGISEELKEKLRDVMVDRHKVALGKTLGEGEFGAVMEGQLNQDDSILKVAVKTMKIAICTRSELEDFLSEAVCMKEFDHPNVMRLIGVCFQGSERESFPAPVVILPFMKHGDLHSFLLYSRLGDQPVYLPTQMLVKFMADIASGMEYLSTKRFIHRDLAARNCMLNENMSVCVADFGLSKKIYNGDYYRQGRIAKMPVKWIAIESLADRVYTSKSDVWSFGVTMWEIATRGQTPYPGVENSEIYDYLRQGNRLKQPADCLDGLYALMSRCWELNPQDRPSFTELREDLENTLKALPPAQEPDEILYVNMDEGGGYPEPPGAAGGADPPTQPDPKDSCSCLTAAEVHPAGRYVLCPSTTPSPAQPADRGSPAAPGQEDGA

[6] = biological target: Cyclin-dependent kinase 1/cyclin B1 (Homo sapiens, UniProt P06493); assay: Inhibition of CDK1/Cyclin B1 (unknown origin); format: protein-complex assay
[7] = biological target: Serine/threonine-protein kinase Chk2 (Homo sapiens, UniProt O96017); assay: Inhibition of CHK2 (unknown origin)
[8] = biological target: Casein kinase I isoform alpha (Homo sapiens, UniProt P48729); assay: Inhibition of CK1-alpha1 (unknown origin)
[9] = biological target: Casein kinase II subunit alpha (Homo sapiens, UniProt P68400); assay: Inhibition of CK2-alpha1 (unknown origin)
[10] = biological target: Dual specificity protein kinase CLK1 (Homo sapiens, UniProt P49759); assay: Inhibition of CLK1 (unknown origin)
[11] = biological target: Mitogen-activated protein kinase kinase kinase 8 (Homo sapiens, UniProt P41279); assay: Inhibition of COT (unknown origin)
[12] = biological target: Tyrosine-protein kinase CSK (Homo sapiens, UniProt P41240); assay: Inhibition of CSK (unknown origin)
Ephrin type-A receptor 6 = Ephrin type-A receptor 6 (Homo sapiens, UniProt Q9UF33); assay: Inhibition of EPHA6 (unknown origin)
[13] = biological target: Fibroblast growth factor receptor 1 (Homo sapiens, UniProt P11362); assay: Inhibition of wild-type FGFR1 (unknown origin)
[14] = biological target: Glycogen synthase kinase-3 beta (Homo sapiens, UniProt P49841); assay: Inhibition of GSK3-beta (unknown origin)
[15] = biological target: Interleukin-1 receptor-associated kinase 4 (Homo sapiens, UniProt Q9NWZ3); assay: Inhibition of untagged IRAK4 (unknown origin)
[16] = biological target: Mitogen-activated protein kinase kinase kinase kinase 2 (Homo sapiens, UniProt Q12851); assay: Inhibition of MAP4K2 (unknown origin)
[17] = biological target: Dual specificity mitogen-activated protein kinase kinase 1 (Homo sapiens, UniProt Q02750); assay: Inhibition of wild-type MEK1 (unknown origin)
[18] = biological target: Maternal embryonic leucine zipper kinase (Homo sapiens, UniProt Q14680); assay: Inhibition of MELK (unknown origin)
Sequence of Maternal embryonic leucine zipper kinase (Q14680 whole entry): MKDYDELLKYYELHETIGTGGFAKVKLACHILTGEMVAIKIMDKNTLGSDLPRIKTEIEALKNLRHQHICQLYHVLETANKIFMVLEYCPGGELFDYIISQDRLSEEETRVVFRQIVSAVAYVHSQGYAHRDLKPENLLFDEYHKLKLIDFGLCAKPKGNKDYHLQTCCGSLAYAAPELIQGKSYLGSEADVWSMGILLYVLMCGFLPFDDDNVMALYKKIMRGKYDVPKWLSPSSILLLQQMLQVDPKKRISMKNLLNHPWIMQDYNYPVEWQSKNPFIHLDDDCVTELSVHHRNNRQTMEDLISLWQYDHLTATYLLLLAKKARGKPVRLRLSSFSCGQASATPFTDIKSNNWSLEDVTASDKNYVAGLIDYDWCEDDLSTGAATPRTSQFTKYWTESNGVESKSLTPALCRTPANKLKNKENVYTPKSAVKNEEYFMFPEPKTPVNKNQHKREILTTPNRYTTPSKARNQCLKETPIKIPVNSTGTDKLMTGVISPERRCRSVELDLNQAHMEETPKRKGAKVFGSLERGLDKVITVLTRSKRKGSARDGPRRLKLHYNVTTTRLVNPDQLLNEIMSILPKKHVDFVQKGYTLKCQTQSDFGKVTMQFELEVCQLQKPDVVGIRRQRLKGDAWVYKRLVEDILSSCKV

[19] = biological target: Hepatocyte growth factor receptor (Homo sapiens, UniProt P08581); assay: Inhibition of wild-type MET (unknown origin)
Sequence of Hepatocyte growth factor receptor (P08581 whole entry): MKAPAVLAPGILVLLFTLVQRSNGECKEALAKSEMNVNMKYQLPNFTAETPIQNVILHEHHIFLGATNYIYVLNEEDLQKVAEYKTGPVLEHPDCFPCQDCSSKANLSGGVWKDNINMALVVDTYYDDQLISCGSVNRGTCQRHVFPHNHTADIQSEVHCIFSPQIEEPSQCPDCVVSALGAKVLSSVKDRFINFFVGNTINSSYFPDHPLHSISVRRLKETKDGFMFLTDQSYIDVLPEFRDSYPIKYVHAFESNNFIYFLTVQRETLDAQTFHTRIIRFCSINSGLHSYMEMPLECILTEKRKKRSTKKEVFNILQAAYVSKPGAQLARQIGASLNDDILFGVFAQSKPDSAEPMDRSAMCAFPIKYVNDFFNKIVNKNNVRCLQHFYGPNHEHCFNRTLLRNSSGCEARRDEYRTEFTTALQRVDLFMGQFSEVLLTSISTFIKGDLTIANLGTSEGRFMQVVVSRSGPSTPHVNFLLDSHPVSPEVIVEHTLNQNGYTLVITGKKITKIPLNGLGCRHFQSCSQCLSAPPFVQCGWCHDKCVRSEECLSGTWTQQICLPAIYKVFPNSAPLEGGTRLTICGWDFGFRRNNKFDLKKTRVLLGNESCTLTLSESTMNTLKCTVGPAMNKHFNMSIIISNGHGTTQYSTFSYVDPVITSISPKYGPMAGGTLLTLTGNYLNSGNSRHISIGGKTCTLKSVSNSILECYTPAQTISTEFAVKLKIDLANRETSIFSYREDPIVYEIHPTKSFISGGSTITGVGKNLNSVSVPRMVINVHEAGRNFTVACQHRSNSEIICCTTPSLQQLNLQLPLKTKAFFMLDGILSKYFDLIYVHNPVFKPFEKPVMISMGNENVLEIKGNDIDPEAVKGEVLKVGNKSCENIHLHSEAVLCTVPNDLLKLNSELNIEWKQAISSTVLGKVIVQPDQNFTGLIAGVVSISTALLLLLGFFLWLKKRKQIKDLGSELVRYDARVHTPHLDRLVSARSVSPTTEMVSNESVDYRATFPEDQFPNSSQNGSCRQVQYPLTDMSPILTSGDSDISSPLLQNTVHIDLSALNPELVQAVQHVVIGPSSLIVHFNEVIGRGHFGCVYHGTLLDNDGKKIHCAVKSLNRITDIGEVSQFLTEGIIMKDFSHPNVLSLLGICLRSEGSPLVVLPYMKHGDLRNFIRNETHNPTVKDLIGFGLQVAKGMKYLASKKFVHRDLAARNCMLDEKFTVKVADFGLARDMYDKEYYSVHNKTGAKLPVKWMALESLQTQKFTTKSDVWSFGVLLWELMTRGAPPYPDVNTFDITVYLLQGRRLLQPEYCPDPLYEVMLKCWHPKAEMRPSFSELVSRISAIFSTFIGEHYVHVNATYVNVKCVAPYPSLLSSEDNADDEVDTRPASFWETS

[20] = biological target: Serine/threonine-protein kinase mTOR (Homo sapiens, UniProt P42345); assay: Inhibition of mTOR (unknown origin)
[21] = biological target: Serine/threonine-protein kinase Nek6 (Homo sapiens, UniProt Q9HC98); assay: Inhibition of NEK6 (unknown origin)
Sequence of Serine/threonine-protein kinase Nek6 (Q9HC98 whole entry): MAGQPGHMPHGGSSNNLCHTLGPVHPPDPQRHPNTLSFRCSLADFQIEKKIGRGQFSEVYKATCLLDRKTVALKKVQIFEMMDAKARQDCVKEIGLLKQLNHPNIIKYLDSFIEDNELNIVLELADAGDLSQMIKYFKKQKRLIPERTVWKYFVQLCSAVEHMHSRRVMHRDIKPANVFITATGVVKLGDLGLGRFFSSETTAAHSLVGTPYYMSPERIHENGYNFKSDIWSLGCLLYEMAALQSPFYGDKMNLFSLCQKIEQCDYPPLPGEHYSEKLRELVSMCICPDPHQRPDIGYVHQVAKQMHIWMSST

[22] = biological target: Mitogen-activated protein kinase 14 (Homo sapiens, UniProt Q16539); assay: Inhibition of p38-alpha (unknown origin)
Sequence of Mitogen-activated protein kinase 14 (Q16539 whole entry): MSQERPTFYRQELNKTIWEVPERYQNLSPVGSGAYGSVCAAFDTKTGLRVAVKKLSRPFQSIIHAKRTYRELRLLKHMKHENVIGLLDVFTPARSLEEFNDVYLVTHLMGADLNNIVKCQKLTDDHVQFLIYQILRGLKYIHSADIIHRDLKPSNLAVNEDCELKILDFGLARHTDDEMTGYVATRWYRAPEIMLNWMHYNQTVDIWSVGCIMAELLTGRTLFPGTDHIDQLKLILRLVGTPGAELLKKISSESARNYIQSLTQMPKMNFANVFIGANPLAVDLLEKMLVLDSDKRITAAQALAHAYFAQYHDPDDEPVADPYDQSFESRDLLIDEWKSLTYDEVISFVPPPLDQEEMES

[23] = biological target: Platelet-derived growth factor receptor alpha (Homo sapiens, UniProt P16234); assay: Inhibition of wild-type PDGFR-alpha (unknown origin)
[24] = biological target: Serine/threonine-protein kinase PLK1 (Homo sapiens, UniProt P53350); assay: Inhibition of PLK1 (unknown origin)
[25] = biological target: Proto-oncogene tyrosine-protein kinase Src (Homo sapiens, UniProt P12931); assay: Inhibition of GST/His-tagged SRC (unknown origin)
[26] = biological target: Tyrosine-protein kinase SYK (Homo sapiens, UniProt P43405); assay: Inhibition of SYK (unknown origin)
[27] = biological target: Serine/threonine-protein kinase TAO2 (Homo sapiens, UniProt Q9UL54); assay: Inhibition of TAOK2 (unknown origin)
[28] = biological target: Serine/threonine-protein kinase tousled-like 1 (Homo sapiens, UniProt Q9UKI8); assay: Inhibition of TLK1 (unknown origin)
Sequence of Serine/threonine-protein kinase tousled-like 1 (Q9UKI8 whole entry): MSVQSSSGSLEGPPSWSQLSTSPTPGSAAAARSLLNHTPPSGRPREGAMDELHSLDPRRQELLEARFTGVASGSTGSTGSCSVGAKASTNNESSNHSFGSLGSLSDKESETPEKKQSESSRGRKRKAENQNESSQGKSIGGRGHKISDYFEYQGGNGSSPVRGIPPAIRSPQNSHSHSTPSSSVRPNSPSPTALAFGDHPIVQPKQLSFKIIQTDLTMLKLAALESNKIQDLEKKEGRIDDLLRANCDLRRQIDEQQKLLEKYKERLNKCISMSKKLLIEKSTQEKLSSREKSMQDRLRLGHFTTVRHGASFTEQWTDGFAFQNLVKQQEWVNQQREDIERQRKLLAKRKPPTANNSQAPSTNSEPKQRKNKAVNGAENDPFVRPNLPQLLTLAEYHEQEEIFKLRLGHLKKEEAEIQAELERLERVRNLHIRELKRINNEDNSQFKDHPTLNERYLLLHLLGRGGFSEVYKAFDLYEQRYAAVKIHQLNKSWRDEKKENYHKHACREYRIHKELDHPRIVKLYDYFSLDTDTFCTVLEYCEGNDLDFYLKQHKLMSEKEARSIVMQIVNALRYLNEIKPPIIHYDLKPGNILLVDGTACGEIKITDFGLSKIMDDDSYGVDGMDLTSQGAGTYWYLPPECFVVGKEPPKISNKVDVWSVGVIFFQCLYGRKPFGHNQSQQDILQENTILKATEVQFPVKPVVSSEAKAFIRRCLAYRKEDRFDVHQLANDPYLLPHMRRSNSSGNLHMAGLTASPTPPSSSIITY

[29] = Stability in human liver microsomes at 1 uM in absence of NADPH cofactor; format: ADME, microsome
[30] = Kinetic solubility in phosphate buffered saline at pH 7.4 measured after 60 mins; format: physicochemical; conditions: read-out: Kinetic_solubility

CC(=O)n1nc(C)c(-c2ccc(Cl)c(Cl)c2)c1N
12 µM: solubility kinetic at 1 h [30]
83.4%: inhibition [3]
8.4 µM: IC50 [2]
inactive: inhibition (Mus musculus)
-0.77%: inhibition (MDA-MB-231)
> 100 µM: IC50 [1] | IC50 [4] | IC50 [5] | IC50 [6] | IC50 [7] | IC50 [8] | IC50 [9] | IC50 [10] | IC50 [11] | IC50 [12] | IC50 (Ephrin type-A receptor 6) | IC50 [13] | IC50 [14] | IC50 [15] | IC50 [16] | IC50 [17] | IC50 [18] | IC50 [19] | IC50 [20] | IC50 [21] | IC50 [22] | IC50 [23] | IC50 [24] | IC50 [25] | IC50 [26] | IC50 [27] | IC50 [28]
Unstable: Stability [29]
